# Data reported in ChEMBL document CHEMBL1275589, “Molecular epidemiology, sequence types, and plasmid analyses of KPC-producing Klebsiella pneumoniae strains in Israel” (2010).
# How the values were obtained:
# [1] = tested on: Klebsiella pneumoniae; assay: Antimicrobial activity against KPC-3 producing Klebsiella pneumoniae 557 ST 258 expressing beta-lactamase TEM-1 by agar dilution method
# [2] = tested on: Klebsiella pneumoniae; assay: Antimicrobial activity against carbapenem-resistant KPC-2 producing Klebsiella pneumoniae 588 transformant by agar dilution method; type: functional
# [3] = tested on: Klebsiella pneumoniae; assay: Antimicrobial activity against carbapenem-resistant KPC-2 producing Klebsiella pneumoniae 531 transformant by agar dilution method; type: functional
# [4] = tested on: Klebsiella pneumoniae; assay: Antimicrobial activity against carbapenem-resistant KPC-2 producing Klebsiella pneumoniae 475 ST 277 expressing beta-lactamase SHV-27, CTX-M-15 and OXA-4 by agar dilution method; type: functional
# [5] = tested on: Klebsiella pneumoniae; assay: Antimicrobial activity against carbapenem-resistant KPC-2 producing Klebsiella pneumoniae 475 transformant by agar dilution method; type: functional
# [6] = tested on: Klebsiella pneumoniae; assay: Antimicrobial activity against carbapenem-resistant KPC-2 producing Klebsiella pneumoniae 365 transformant by agar dilution method; type: functional
# [7] = tested on: Klebsiella pneumoniae; assay: Antimicrobial activity against carbapenem-resistant KPC-2 producing Klebsiella pneumoniae 526 ST 376 expressing beta-lactamase SHV-1 by agar dilution method; type: functional
# [8] = tested on: Klebsiella pneumoniae; assay: Antimicrobial activity against KPC-3 producing Klebsiella pneumoniae 549 ST 327 expressing beta-lactamase TEM-1 and CTX-M-2 by agar dilution method; type: functional
# [9] = tested on: Klebsiella pneumoniae; assay: Antimicrobial activity against carbapenem-resistant KPC-2 producing Klebsiella pneumoniae 588 ST 340 expressing beta-lactamase TEM-1 and SHV-11 by agar dilution method; type: functional
# [10] = tested on: Escherichia coli; assay: Antimicrobial activity against Escherichia coli Genehogs by agar dilution method; type: functional
# Procedure, shortened: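 Carbapenem MICs by agar dilution, interpreted per CLSI. FDA Enterobacteriaceae breakpoints applied: susceptible ≤2 μg/ml, intermediate 4 μg/ml, resistant ≥8 μg/ml. Transformants were made in recipient E. coli GeneHogs with purified plasmid DNA.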
# [11] = tested on: Klebsiella pneumoniae; assay: Antimicrobial activity against carbapenem-resistant KPC-2 producing Klebsiella pneumoniae 525 ST 376 expressing beta-lactamase SHV-1 by agar dilution method; type: functional
# [12] = tested on: Klebsiella pneumoniae; assay: Antimicrobial activity against carbapenem-resistant KPC-2 producing Klebsiella pneumoniae 469 ST 277 expressing beta-lactamase SHV-27, CTX-M-15 and OXA-4 by agar dilution method; type: functional
# [13] = tested on: Klebsiella pneumoniae; assay: Antimicrobial activity against carbapenem-resistant KPC-2 producing Klebsiella pneumoniae 526 transformant by agar dilution method; type: functional
# [14] = tested on: Klebsiella pneumoniae; assay: Antimicrobial activity against carbapenem-resistant KPC-2 producing Klebsiella pneumoniae 365 ST 376 expressing beta-lactamase SHV-1, CTX-M-15 and OXA-4 by agar dilution method
# [15] = tested on: Klebsiella pneumoniae; assay: Antimicrobial activity against KPC-3 producing Klebsiella pneumoniae 557 transformant by agar dilution method; type: functional
# [16] = tested on: Klebsiella pneumoniae; assay: Antimicrobial activity against carbapenem-resistant KPC-2 producing Klebsiella pneumoniae 523 transformant by agar dilution method; type: functional
# [17] = tested on: Klebsiella pneumoniae; assay: Antimicrobial activity against carbapenem-resistant KPC-2 producing Klebsiella pneumoniae 469 transformant by agar dilution method; type: functional
# [18] = tested on: Klebsiella pneumoniae; assay: Antimicrobial activity against carbapenem-resistant KPC-2 producing Klebsiella pneumoniae 523 ST 340 expressing beta-lactamase TEM-1, SHV-11 and OXA-2 by agar dilution method; type: functional
# [19] = tested on: Klebsiella pneumoniae; assay: Antimicrobial activity against carbapenem-resistant KPC-2 producing Klebsiella pneumoniae 525 transformant by agar dilution method; type: functional
# [20] = tested on: Klebsiella pneumoniae; assay: Antimicrobial activity against KPC-3 producing Klebsiella pneumoniae 549 transformant by agar dilution method; type: functional
# [21] = tested on: Klebsiella pneumoniae; assay: Antimicrobial activity against carbapenem-resistant KPC-2 producing Klebsiella pneumoniae 531 ST 376 expressing beta-lactamase SHV-1 by agar dilution method; type: functional
# [22] = tested on: Klebsiella pneumoniae; assay: Antimicrobial activity against carbapenem-resistant KPC-2 producing Klebsiella pneumoniae 469 ST 277 expressing beta-lactamase SHV-27, CTX-M-15 and OXA-4 by Etest; type: functional
# [23] = tested on: Klebsiella pneumoniae; assay: Antimicrobial activity against KPC-3 producing Klebsiella pneumoniae 549 ST 327 expressing beta-lactamase TEM-1 and CTX-M-2 by Etest; type: functional
# [24] = tested on: Klebsiella pneumoniae; assay: Antimicrobial activity against carbapenem-resistant KPC-2 producing Klebsiella pneumoniae 588 ST 340 expressing beta-lactamase TEM-1 and SHV-11 by Etest; type: functional
# [25] = tested on: Klebsiella pneumoniae; assay: Antimicrobial activity against carbapenem-resistant KPC-2 producing Klebsiella pneumoniae 588 transformant by Etest; type: functional
# [26] = tested on: Klebsiella pneumoniae; assay: Antimicrobial activity against KPC-3 producing Klebsiella pneumoniae 549 transformant by Etest; type: functional
# [27] = tested on: Klebsiella pneumoniae; assay: Antimicrobial activity against carbapenem-resistant KPC-2 producing Klebsiella pneumoniae 523 transformant by Etest; type: functional
# [28] = tested on: Klebsiella pneumoniae; assay: Antimicrobial activity against carbapenem-resistant KPC-2 producing Klebsiella pneumoniae 525 transformant by Etest; type: functional
# [29] = tested on: Klebsiella pneumoniae; assay: Antimicrobial activity against KPC-3 producing Klebsiella pneumoniae 557 transformant by Etest; type: functional
# [30] = tested on: Klebsiella pneumoniae; assay: Antimicrobial activity against carbapenem-resistant KPC-2 producing Klebsiella pneumoniae 531 ST 376 expressing beta-lactamase SHV-1 by Etest; type: functional
# [31] = tested on: Klebsiella pneumoniae; assay: Antimicrobial activity against carbapenem-resistant KPC-2 producing Klebsiella pneumoniae 525 ST 376 expressing beta-lactamase SHV-1 by Etest; type: functional
# [32] = tested on: Klebsiella pneumoniae; assay: Antimicrobial activity against carbapenem-resistant KPC-2 producing Klebsiella pneumoniae 526 transformant by Etest; type: functional
# [33] = tested on: Klebsiella pneumoniae; assay: Antimicrobial activity against carbapenem-resistant KPC-2 producing Klebsiella pneumoniae 475 ST 277 expressing beta-lactamase SHV-27, CTX-M-15 and OXA-4 by Etest; type: functional
# [34] = tested on: Klebsiella pneumoniae; assay: Antimicrobial activity against carbapenem-resistant KPC-2 producing Klebsiella pneumoniae 531 transformant by Etest; type: functional
# [35] = tested on: Klebsiella pneumoniae; assay: Antimicrobial activity against carbapenem-resistant KPC-2 producing Klebsiella pneumoniae 475 transformant by Etest; type: functional
# [36] = tested on: Klebsiella pneumoniae; assay: Antimicrobial activity against carbapenem-resistant KPC-2 producing Klebsiella pneumoniae 523 ST 340 expressing beta-lactamase TEM-1, SHV-11 and OXA-2 by Etest; type: functional
# [37] = tested on: Klebsiella pneumoniae; assay: Antimicrobial activity against carbapenem-resistant KPC-2 producing Klebsiella pneumoniae 526 ST 376 expressing beta-lactamase SHV-1 by Etest; type: functional
# [38] = tested on: Klebsiella pneumoniae; assay: Antimicrobial activity against carbapenem-resistant KPC-2 producing Klebsiella pneumoniae 469 transformant by Etest; type: functional
# [39] = tested on: Escherichia coli; assay: Antimicrobial activity against Escherichia coli Genehogs by Etest; type: functional
# [40] = tested on: Klebsiella pneumoniae; assay: Antimicrobial activity against carbapenem-resistant KPC-2 producing Klebsiella pneumoniae 365 transformant by Etest; type: functional
Compound,MIC [1] [µg/mL],MIC [2] [µg/mL],MIC [3] [µg/mL],MIC [4] [µg/mL],MIC [5] [µg/mL],MIC [6] [µg/mL],MIC [7] [µg/mL],MIC [8] [µg/mL],MIC [9] [µg/mL],MIC [10] [µg/mL],MIC [11] [µg/mL],MIC [12] [µg/mL],MIC [13] [µg/mL],MIC [14] [µg/mL],MIC [15] [µg/mL],MIC [16] [µg/mL],MIC [17] [µg/mL],MIC [18] [µg/mL],MIC [19] [µg/mL],MIC [21] [µg/mL],other results
C[C@@H](O)[C@H]1C(=O)N2C(C(=O)O)=C(SCCNC=N)C[C@H]12 [IMIPENEM ANHYDROUS],128,8,4,32,8,8,32,0.75,32,0.094,32,32,8,32,4,8,8,32,4,32,MIC [20]: 4 µg/mL
C[C@H]1[C@H](NC(=O)/C(=N\OC(C)(C)C(=O)O)c2csc(N)n2)C(=O)N1S(=O)(=O)O [AZTREONAM],> 64,> 64,64,> 64,32,> 64,> 64,> 64,> 64,< 1,> 64,> 64,> 64,> 64,> 64,> 64,32,> 64,> 64,> 64,MIC [20]: > 64 µg/mL
NCC[C@H](O)C(=O)N[C@@H]1C[C@H](N)[C@@H](O[C@H]2O[C@H](CN)[C@@H](O)[C@H](O)[C@H]2O)[C@H](O)[C@H]1O[C@H]1O[C@H](CO)[C@@H](O)[C@H](N)[C@H]1O [AMIKACIN],32,32,16,< 2,8,< 2,4,< 2,32,< 2,8,4,8,4,< 2,> 64,16,16,16,8,
CO/N=C(\C(=O)N[C@@H]1C(=O)N2C(C(=O)O)=C(CSc3nc(=O)c(O)nn3C)CS[C@H]12)c1csc(N)n1 [CEFTRIAXONE],> 64,32,16,16,32,,> 64,> 64,> 64,< 1,> 64,> 64,32,> 64,32,32,> 64,16,8,> 64,MIC [20]: 32 µg/mL
COLISTIN,,,,,,,,,,,,,,,,,,,,,MIC [22]: 0.125 µg/mL; MIC [23]: 0.125 µg/mL; MIC [24]: 0.19 µg/mL; MIC [25]: 0.047 µg/mL; MIC [26]: 0.032 µg/mL; MIC [27]: 0.047 µg/mL; MIC [28]: 0.032 µg/mL; MIC [29]: 0.032 µg/mL; MIC [30]: 0.125 µg/mL; MIC [31]: 0.125 µg/mL; MIC [32]: 0.032 µg/mL; MIC [33]: 0.19 µg/mL; MIC [34]: 0.032 µg/mL; MIC [35]: 0.032 µg/mL; MIC [36]: 0.125 µg/mL; MIC [37]: 0.125 µg/mL; MIC [38]: 0.032 µg/mL; MIC [39]: 0.125 µg/mL; MIC [40]: 0.032 µg/mL
